In ChEMBL document CHEMBL3297652, “Acantholactam and pre-neo-kauluamine, manzamine-related alkaloids from the Indonesian marine sponge Acanthostrongylophora ingens” (J Nat Prod, 2014):

Columns and labels:
HeLa = experiment: Cytotoxicity against human HeLa cells after 3 days by MTT assay; assay type: functional, cell-based; settings: 72 h
How it was run: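 HeLa cells were used, following a previously reported procedure. The result was expressed as an IC50 in μM.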

[1] = Inhibition of chymotrypsin-like activity of rat liver proteasome using fluorogenic substrates for 6 hrs
How it was run: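 The chymotrypsin-like activity of the proteasome was measured by a previously reported procedure. Inhibition was expressed as an IC50 in μM.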

[2] = test system: Macrophage (Homo sapiens); experiment: Inhibition of cholesterol ester accumulation in human monocyte-derived macrophages at 20 uM

| Compound | IC50 (HeLa) | IC50 [1] | inhibition at 20 µM [2] |
| --- | --- | --- | --- |
| O[C@@H]1CC[C@@]23C[C@]45CN6CCCC/C=C\CC[C@](O)(C=C(c7nccc8c7[nH]c7ccccc78)[C@@H]4CC6)[C@@H]5N2CC[C@@H]1O[C@@]12CC[C@@H](O3)[C@@H](O)CCN1[C@@H]1[C@]3(CN4CCCC/C=C\CC[C@]1(O)C=C(c1nccc5c1[nH]c1ccccc15)[C@@H]3CC4)C2 | 5.4 µM | 0.13 µM | 92% |
| O=C(O)/C=C\CCCN1C(=O)C[C@]23CN4CCCC/C=C\CC[C@](O)(C=C(c5nccc6c5[nH]c5ccccc56)[C@@H]2CC4)[C@H]13 | > 50 µM | 33 µM | 0% |
| O[C@]12C=C(c3nccc4c3[nH]c3ccccc34)[C@@H]3CCN(CCCC/C=C\CC1)C[C@@]31C[C@@H]3/C=C\CCCCN3[C@H]12 [MANZAMINE A] | 13 µM | 2 µM | 80% |
| O[C@@H]1CC[C@@]23C[C@]45CN6CCCC/C=C\CC[C@](O)(C=C(c7nccc8c7[nH]c7ccccc78)[C@@H]4CC6)[C@@H]5N2CC[C@@H]1O3 | 16 µM | 0.34 µM | 91% |
